# Rows were chosen to be rich in hits. Some 2.2% of all compounds tested hit in one or more screens of this group.
# STEP inh = inhibitors of human striatal-enriched phosphatase STEP; P54829; recombinant STEP, OMFP fluorogenic substrate, fluorescence; inhibition, % at 20 µM; 360,000 compounds, 0.25% hits; AID 588621;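 active means inhibition at 20 µM, scaled per plate between control wells, above about 37%, limit read from the data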;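 further: 0% = DMSO with enzyme and substrate and 100% = substrate only without enzyme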
#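 System: STEP (striatal-enriched tyrosine phosphatase) enzyme, cell-free; medium: Bis-Tris pH 6.0 buffer with DTT, detergent; dosing: 20 µM, 1% DMSO; times: reaction 20 min, ambient temperature; detection: fluorescence, 480/540 nm; read-out basis: normalized % inhibition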
# GRK2 inh = inhibitors of human GRK2 displacing RNA aptamer; bead flow cytometry, FAM-aptamer displacement from GRK2; 330,000 compounds, 0.59% hits; P25098; AID 488847; inhibition of aptamer binding, % at 10 µM;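 active means inhibition of aptamer binding above 40%, roughly 3 SD of noise, on plates passing a quality check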;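 further: median bead fluorescence of bound FAM aptamer so fluorescent compounds give negative values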
# SUMO1-SIM PPI = SUMO1-SIM interaction modulation; P63165; SUMO1 binding to a labelled peptide, TR-FRET, 1 h; inhibition, % at 20 µM; 360,000 compounds, 0.33% hits; AID 602429; in the data active means inhibition above about 37%
# LMPTP block = blocks human LMPTP phosphatase. recombinant LMPTP-A, OMFP fluorogenic substrate, fluorescence intensity. inhibition, % at 20 µM. 360,000 compounds, 0.22% hits. AID 651560;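 active means compounds that cut the enzyme signal by at least half of the control window in the single-dose screen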;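 further: plate controls were DMSO wells with enzyme plus substrate for no effect and substrate without enzyme for full effect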
#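 Buffer or medium: Bis-Tris pH 6.0, DTT, detergent; Assay system: LMPTP-A enzyme; Quantity: 0.625 nM enzyme; Detection: endpoint fluorescence intensity; Times: 50 min dark incubation at room temperature; Controls: substrate-only low control, DMSO enzyme-plus-substrate high control; Doses: single 20 µM dose; Read-out: percent inhibition versus substrate-only and uninhibited controls; Reagent: 400 µM OMFP.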
# Scp-1 inhibitor = inhibitors of human Scp-1 phosphatase; Q9GZU7; Recombinant Scp1, phosphopeptide, malachite green phosphate absorbance; inhibition, % at 20 µM; 340,000 compounds, 0.88% hits; AID 493091;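 active means inhibition above about 50% at 20 µM, limit read from the data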;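 further: plate controls were DMSO wells with enzyme for no effect and wells lacking enzyme for full effect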
#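 Assay system: SCP-1 catalytic fragment, aa 76-261 | Buffer or medium: Tris acetate buffer pH 5.5 with MgCl2 and Tween-20 | Compound: One concentration, 20 µM, with 1.0% DMSO | Also added: Phospho 17-mer peptide substrate | Signal: Absorbance at 630 nm | Incubation: 45 min enzyme reaction at room temperature | Measure: % inhibition of SCP-1 phosphate liberation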
# DNMT1 inh = DNMT1 (human) enzyme inhibition | AID 588458 | inhibition (reported as % activation of signal), % at 10 µM | DNMT1 molecular beacon, Hinp1I cleavage, fluorescence | 360,000 compounds, 0.83% hits | P26358; in the data active means inhibition above about 50%
# Target sequence (P26358 504-1616 limits assumed): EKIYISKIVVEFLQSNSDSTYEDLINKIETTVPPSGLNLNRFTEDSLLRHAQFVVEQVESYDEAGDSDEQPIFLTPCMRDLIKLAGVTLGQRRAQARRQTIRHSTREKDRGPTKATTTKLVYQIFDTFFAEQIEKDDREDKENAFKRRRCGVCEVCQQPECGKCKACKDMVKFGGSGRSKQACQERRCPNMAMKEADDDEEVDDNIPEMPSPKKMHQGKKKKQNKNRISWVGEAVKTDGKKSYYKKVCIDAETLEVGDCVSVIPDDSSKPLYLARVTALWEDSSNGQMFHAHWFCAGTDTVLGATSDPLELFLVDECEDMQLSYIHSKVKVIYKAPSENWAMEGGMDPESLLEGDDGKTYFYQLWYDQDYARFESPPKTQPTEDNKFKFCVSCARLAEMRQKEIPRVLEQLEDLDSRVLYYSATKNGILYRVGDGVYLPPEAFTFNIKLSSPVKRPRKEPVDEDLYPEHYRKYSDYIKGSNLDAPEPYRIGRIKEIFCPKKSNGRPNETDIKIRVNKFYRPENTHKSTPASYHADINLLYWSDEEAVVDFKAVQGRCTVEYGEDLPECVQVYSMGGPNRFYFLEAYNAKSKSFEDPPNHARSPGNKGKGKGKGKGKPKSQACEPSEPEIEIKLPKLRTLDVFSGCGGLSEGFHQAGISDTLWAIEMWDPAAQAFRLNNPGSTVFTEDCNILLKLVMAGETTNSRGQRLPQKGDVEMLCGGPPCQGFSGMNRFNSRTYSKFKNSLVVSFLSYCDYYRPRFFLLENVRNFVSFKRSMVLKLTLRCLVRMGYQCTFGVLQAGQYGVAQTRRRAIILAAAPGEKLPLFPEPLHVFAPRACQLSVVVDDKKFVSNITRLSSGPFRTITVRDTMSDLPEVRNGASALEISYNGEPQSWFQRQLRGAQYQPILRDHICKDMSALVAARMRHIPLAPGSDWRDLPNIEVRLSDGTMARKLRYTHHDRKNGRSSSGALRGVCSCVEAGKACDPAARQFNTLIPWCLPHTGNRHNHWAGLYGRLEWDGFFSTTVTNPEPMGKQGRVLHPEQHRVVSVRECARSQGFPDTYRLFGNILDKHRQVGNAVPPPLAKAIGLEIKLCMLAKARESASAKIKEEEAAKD
# Numbers without * were called inactive; . = no result given.
SMILES,STEP inh,GRK2 inh,SUMO1-SIM PPI,LMPTP block,Scp-1 inhibitor,DNMT1 inh
O=C1O[C@H](CO)[C@@H](O)[C@H](O)[C@H]1O,-0.1,.,2.7,-1.4,-6.2,1.0
Cc1cc(N2CCN(C(c3ccnc4ccccc34)c3nnnn3-c3c(C)cccc3C)CC2)c2ccccc2n1 (stereo unspecified),.,.,3.5,88.7*,.,.
CN(C)c1ccc(-c2nc3ccccn3c2/N=C/c2ccc(Br)cc2)cc1,41.9*,0.0,-16.7,1.1,-8.0,-19.1
CC(C)n1nnc(-c2ccc(OCc3ccccc3F)cc2)n1,1.0,0.0,1.6,2.4,58.3*,-3.4
CC[C@]12C(=O)N(C)C[C@H]([C@@H]3C(=O)N(C)C(=O)[C@@H]31)N2C(=O)c1ccccc1,-0.3,.,2.8,0.2,-0.2,-0.8
Cc1cn(-c2cc(NC(=O)c3ccc(C)c(NC(=O)c4cccc(-c5cn[nH]c(=O)c5)c4)c3)cc(C(F)(F)F)c2)cn1,1.8,0.0,73.3*,-1.3,5.4,4.5
O=C(Oc1ccc(-c2ccccc2)cc1)c1ccco1,2.0,.,2.5,0.7,-10.5,2.6
N#CC(C#N)=C(N)/C(C#N)=C/c1cc(O)c(O)c(O)c1,1.9,2.0,-20.5,50.6*,-0.7,-1.6
CCNCc1ccccc1OCc1ccccc1,-3.8,1.0,5.0,-0.4,-1.1,-0.7
O=C(/C=C/c1ccco1)NC(=S)Nc1cccc(C(=O)O)c1,15.1,29.0,1.9,0.4,64.5*,37.8
CCOC(=O)C1(CCCc2ccccc2)CCN(C(=O)c2cc(C)nn2CC)CC1,-0.9,4.0,43.4*,0.0,-4.5,-3.9
Cc1ccc(-c2nc(NCc3cccnc3)c3ccccc3n2)cc1,-4.1,1.0,8.0,62.6*,-30.4,-9.8
COc1cc(/C=C/C(=O)OCC(=O)Nc2cc(S(=O)(=O)N(C)C)ccc2Cl)ccc1O,-1.9,2.0,-1.7,0.2,-9.0,2.9
CCCCn1nnnc1C(c1ccccc1)N1CCN(c2ncc(C(F)(F)F)cc2Cl)CC1 (stereo unspecified),.,.,-1.1,2.9,.,.
Cc1ccc(-n2ncc3c(=O)[nH]c(SCC(=O)N4CCCC4)nc32)cc1C,-0.9,2.0,5.0,-5.5,-3.4,0.7
COCCCNC(=O)c1ccc(CS(=O)(=O)c2ccccc2OC)o1,-3.0,37.0,14.7,-2.6,-12.3,-1.8
CCCN(CCC)C1=CC(=[N+]2CCCC2)CC(C)(C)C1,-1.0,3.0,-0.3,-1.7,76.9*,16.6
O=C1c2ccccc2C(=O)c2c(Nc3ccc(CCO)cc3)ccc(O)c21,3.2,3.0,-8.0,4.0,-12.5,-0.9
COc1cc(OC)nc(C(NC(=O)C2CCN(Cc3c[nH]c4ccccc34)CC2)c2ccc(Cl)cc2)n1 (stereo unspecified),2.2,.,-9.3,-0.2,.,-5.8
CCC(C)[C@@H](CN)NCC1(c2ccccc2)CC1 (stereo partly specified),-1.6,0.0,37.1*,-2.7,5.2,-0.3
CN(c1cccc(NC(=O)c2ccc(C(C)(C)C)cc2)c1)S(C)(=O)=O,1.6,1.0,43.9*,1.1,-3.5,6.5
CCCCN(C(=O)c1cc(S(=O)(=O)N2CCCCCC2)ccc1OC)c1ccccc1,3.2,0.0,59.9*,2.0,-6.6,-1.9
O=C(c1ccc(-c2nnc(Nc3cccc(Cl)c3)c3ccccc23)cc1)N1C[C@H]2C[C@H](C1)c1cccc(=O)n1C2,2.4,3.0,6.8,20.3,3.0,74.0*
CC(C)CN1C(=O)CN(S(C)(=O)=O)CC1(C)C(=O)NC(C)C (stereo unspecified),.,.,-1.7,-0.9,.,.
O=S(=O)(Nc1ccccc1F)c1cccc(NC(=S)NCCN2CCOCC2)c1,91.5*,0.0,3.3,5.3,-7.3,-4.3
SMILES,STEP inh,GRK2 inh,SUMO1-SIM PPI,LMPTP block,Scp-1 inhibitor,DNMT1 inh
Cc1ccc(S(=O)(=O)N2[C@H](CC(=O)c3ccc(Cl)c(Cl)c3)OC[C@@H]2C(C)C)cc1,.,.,-3.3,0.6,.,.
O=C1c2ccccc2C(=O)N1CCc1c(-c2ccccc2)[nH]c2ccccc12,-0.2,.,-9.7,4.7,-12.4,-8.1
Cc1cccc2c1NC(=O)C2=O,2.8,.,-9.6,0.9,48.0,50.5*
CC1=C(C#N)C(=O)NC(=O)/C1=C\c1ccc(-c2cc(C)c(C)cc2[N+](=O)[O-])o1,4.9,.,17.5,3.3,78.0*,12.7
Cc1cc(C(=O)N/N=C/c2cc(N=Nc3ccccc3)ccc2O)n[nH]1,5.7,1.0,-5.9,6.0,63.7*,5.2
CC[n+]1c(/C=C(\C)Nc2ccccc2)sc2ccccc21,0.7,1.0,-1.5,0.6,78.8*,-2.6
CCOc1ccc(C(=O)Nc2cc(C)on2)cc1,-4.8,0.0,-2.0,-1.7,-4.4,1.4
CCOc1ccccc1C1C2C(=O)N(c3ccccc3)C(=O)C2ON1c1ccccc1 (stereo unspecified),0.7,94.0*,-0.1,4.0,-11.0,-7.7
CCC(=O)OCOc1ccc(/C=C2/CCC(CN(C)C)C2=O)cc1 (stereo unspecified),0.0,.,-22.1,-0.4,-7.6,18.5
CC(C(Sc1ccccc1N)c1ccccc1)[N+](=O)[O-] (stereo unspecified),0.2,0.0,4.2,-0.6,-1.9,-3.9
Cc1ccc(NC(=O)c2cc([N+](=O)[O-])ccc2N2CCOCC2)cc1C,-0.6,1.0,-24.6,1.6,-10.5,0.4
Clc1ccc2c(-c3ccccc3)nc(-c3cccs3)nc2c1,.,.,3.9,0.6,.,.
O=C(CSc1nnc(SCc2ccc(Cl)cc2)s1)N/N=C/c1c[nH]c2ccccc12,3.3,0.0,42.2*,11.4,16.2,69.5*
CC(=O)c1ccc(OCCCC(=O)OCC(=O)Nc2ccc3[nH]c(=O)[nH]c3c2)cc1,-2.0,0.0,75.8*,-1.8,-2.8,0.1
COc1ccc(OCCN2CCC(C(=O)NC(c3ccc(Cl)cc3)c3ncccc3C)CC2)cc1 (stereo unspecified),-3.0,.,-3.7,-0.7,.,1.9
Cc1ccc(Oc2ccc(OCC(=O)NC(C)C(=O)O)cc2)cc1 (stereo unspecified),0.2,0.0,6.0,-1.3,-17.1,0.5
COc1cc(C(O)c2nc(-c3csc4ccccc34)cs2)ccc1F (stereo unspecified),-4.4,.,-0.7,3.5,.,-7.8
CCN1C(=O)[C@H]2[C@@H](c3ccc(C)cc3)N[C@]3(CCCN(Cc4ccco4)C3=O)[C@H]2C1=O,0.5,.,4.2,-1.2,.,2.4
OC1CCN(Cc2nc(Cc3ccccc3Cl)no2)CC1,-2.1,9.0,44.5*,-0.8,-6.7,0.2
CN1OC[C@@H]2CN(S(=O)(=O)c3ccccc3)[C@H](c3ccccc3Br)C[C@@H]21,-2.3,.,2.9,-1.0,.,0.6
CCCCCOc1ccc(C2C(C(=O)c3ccc(C)o3)=C(O)C(=O)N2c2cc(C)on2)cc1 (stereo unspecified),3.8,11.0,4.4,50.2*,-21.6,11.8
Cc1cc(C)c2c(N)c(C(=O)Nc3ccc([N+](=O)[O-])cc3)sc2n1,18.6,0.0,43.9*,28.1,39.3,-9.6
COCC(=O)N(C)C[C@@H]1Oc2ncc(Br)cc2C(=O)N([C@@H](C)CO)C[C@H]1C,2.3,.,-0.3,-0.5,.,-2.3

# Screening data (PubChem)
